Screens deposited in PubChem BioAssay by several laboratories.
HCV core dimer: blocks dimerization of HCV core protein | TR-FRET GST/Flag-core106 dimerization, 1536-well | 0.33% of 300,000 active | inhibition, % at 5 µM | AID 1899;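 active = inhibition above the mean of all tested compounds plus 3 SD, set per screening campaign, cut at about 45% in these data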
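assay system = GST-tagged and Flag-tagged HCV core protein residues 1-106 | controls = unlabelled core106 and no-GST-core106 wells | incubation = compound-protein-antibody incubation 4 h at 22.5 °C | probe or stimulus = Eu donor and XL665 acceptor anti-tag antibodies | read-out = % inhibition based on acceptor/donor emission ratio | signal = TR-FRET 671 and 617 nm emission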
Fh CTSL1 inh: cathepsin L1 inhibition, PFM18AAP counter-screen. recombinant F. hepatica cathepsin L1, Z-Leu-Arg-MCA fluorescence. inhibition, % at 5.96 µM. 0.49% of 300,000 active. AID 1906;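 active = inhibition above the mean of all tested compounds plus 3 SD, set per screening campaign, cut at about 17% in these data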
NadD inh: inhibitors of Staphylococcus aureus NadD; purified NadD enzyme, colorimetric absorbance read-out; inhibition, % at 20 µM; 0.78% of 360,000 active; in the data active = inhibition above about 26%
Myeloid diff MLP: promotes myeloid progenitor differentiation; ER-HoxA9 myeloid progenitors, lysozyme-GFP differentiation, flow cytometry; calls only at 10 µM; 1% of 360,000 active; AID 624256;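 active = normalized GFP-positive differentiation at or above the plate's own cutoff, the solvent-only control mean plus 3 SD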;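 note: cells exposed to compound for four days before flow analysis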
PP1 counter: PP1-alpha (human) inhibition in PP5 counter-screen; inhibition, % at 6.7 µM; P62136; purified PP1alpha, OMFP fluorescence; 0.9% of 320,000 active;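 active = inhibition above the mean inhibition of all tested compounds plus 3 SD, computed separately for each screening campaign, cut at about 15% in these data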
PP5 primary: inhibitors of human protein phosphatase 5 (PP5). purified PP5c, OMFP substrate fluorescence. inhibition, % at 6.7 µM. 0.18% of 320,000 active;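 active = inhibition above the campaign's mean inhibition across all tested compounds plus 3 SD, cut at about 9.5% in these data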
Target sequence (P53041 whole entry, looked up): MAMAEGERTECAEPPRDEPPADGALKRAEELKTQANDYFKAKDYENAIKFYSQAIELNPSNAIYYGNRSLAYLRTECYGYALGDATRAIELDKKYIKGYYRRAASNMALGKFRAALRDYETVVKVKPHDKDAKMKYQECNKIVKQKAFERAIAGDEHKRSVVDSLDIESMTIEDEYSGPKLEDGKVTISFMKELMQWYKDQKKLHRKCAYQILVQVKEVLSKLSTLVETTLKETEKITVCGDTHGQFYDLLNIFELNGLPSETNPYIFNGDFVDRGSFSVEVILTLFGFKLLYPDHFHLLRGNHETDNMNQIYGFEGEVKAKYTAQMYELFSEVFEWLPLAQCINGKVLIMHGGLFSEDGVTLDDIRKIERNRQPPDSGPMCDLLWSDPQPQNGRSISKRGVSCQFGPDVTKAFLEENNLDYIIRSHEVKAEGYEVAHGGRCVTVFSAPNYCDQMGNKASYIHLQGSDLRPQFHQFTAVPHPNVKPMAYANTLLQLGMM
A number is an active result; n = inactive; x = no result given; + = active, no number; ! = not active in a repeat. A selection: hits, their analogues and other compounds. The true share with any hit is near 3.1%.

SMILES | HCV core dimer | Fh CTSL1 inh | NadD inh | Myeloid diff MLP | PP1 counter | PP5 primary
COc1ccc(CNC(=O)CCCC(=O)n2nc(C)c3ccccc32)cc1 | n | n | n | n | n | n
CCC(=O)Nc1ccc(C(=O)CSc2nnc(-c3ccc(NS(=O)(=O)CC)cc3)o2)cc1OC | n | n | n | n | 17 | n
COc1ccc(CC(=O)Oc2ccc(C)cc2Br)cc1S(=O)(=O)N1CCOCC1 | n | n | n | n | n | n
O=C(/C=C/c1ccccc1)NC(NC(=S)Nc1cccc(O)c1)C(Cl)(Cl)Cl (stereo not given) | n | n | n | n | n | n
COCCCN1C(=O)c2ccc(C(=O)NCc3ccccn3)cc2C1=O | n | n | n | n | n | n
COc1ccccc1OCc1ccc(C(=O)NN)o1 | n | n | n | + | n | n
Cc1cccc(N(CC(=O)NC(C)(C)C)C(=O)CCC(=O)Nc2ccccn2)c1 | n | 18 | n | n | n | n
CCOC(=O)/C=C1/N(C)c2ccccc2C1(C)C | n | n | n | n | n | n
Cc1ccc(Cn2c(NCCc3ccccc3)nc3c2c(=O)n(C)c(=O)n3C)cc1 | n | n | n | + | n | n
CCOC(=O)c1c(C)[nH]c(C(=O)CSc2nnc(Nc3ccccc3F)s2)c1C | n | n | n | n | 17 | n
COc1ccc(N(CC(=O)NCCSCc2ccccc2C)S(=O)(=O)c2ccccc2)cc1 | n | n | n | n | n | n
COC(=O)/C=c1/s/c(=C(/C#N)C(=O)N2CCOCC2)n(-c2ccccc2)c1=O | n | n | n | n | n | n
CC(C)C(C)NC(=O)COc1ccc(S(=O)(=O)N2CCOCC2)cc1Cl (stereo not given) | n | n | n | n | n | n
C=C(C)C1CC=C(C)/C(=N/NC(=O)CNc2ccc(C)cc2C)C1 (stereo not given) | n | n | n | n | n | n
C#CCOCCOCCOCCNc1nc(N2CCN(C(=O)CCCCCCCCCCNC(=O)[C@@H](CCC(=O)O)n3cc(CCCCCN)nn3)CC2)nc(N2CCN(C(=O)CCCCCCCCCCNC(=O)[C@H](CO)n3cc(CCCCCN)nn3)CC2)n1 | n | n | n | n | 15.3 | n
CC(=O)Nc1ccc2nc3c(=O)n(C)c(=O)n(C)c3nc2c1 | n | n | n | + | n | n
COc1cccc(C2C(C(=O)Nc3ccccc3)=C(C)N=c3s/c(=C/c4ccc(OCC(=O)O)cc4)c(=O)n32)c1 (stereo not given) | n | n | n | n | n | n
Cc1ccc(NC(=O)c2cnccn2)cc1C | n | n | n | n | n | n
CCOc1cc(C2C3=C(CC(C)(C)CC3=O)N(CCOC)C3=C2C(=O)CC(C)(C)C3)ccc1OC | n | n | n | n | n | n
Cc1cccc(C)c1N1C(=O)c2ccccc2NC(=O)C1C(=O)Nc1ccc2c(c1)OCCO2 (stereo not given) | x | x | x | n | x | x
CC(C)(C)c1ccc(OC(=O)N2CCOCC2)cc1 | n | n | n | + | n | n
CN1/C(=C\C(=S)NC(=O)c2ccccc2Cl)C(C)(C)c2ccccc21 | n | n | n | + | n | n
O=S(=O)(O)c1ccc(O)c2cc(Nc3ccccc3)ccc12 | x | x | 67.9 | n | x | x
Cc1ccc(C(=O)N[C@H](C(=O)Nc2sccc2C(N)=O)C(C)C)cc1 | n | n | n | + | n | n
CC(CCc1ccccc1)NC(=O)c1ccc(C(=O)NC(C)CCc2ccccc2)cc1 (stereo not given) | n | n | n | n | n | n
SMILES | HCV core dimer | Fh CTSL1 inh | NadD inh | Myeloid diff MLP | PP1 counter | PP5 primary
Cc1ccc(C(=O)C(OC(=O)CNC(=O)c2ccc(Cl)cc2)c2ccccc2)cc1 (stereo not given) | n | 20 | n | n | n | n
O=C(Nc1ccccc1)C1=C(O)CC(c2ccco2)CC1=Nc1ccccc1 (stereo not given) | n | n | n | n | n | n
O=C1c2cc(F)ccc2-n2c1nc1ccccc1c2=O | n | 16.9 | n | x | n | n
Cc1ccc(OC(=O)c2cc(C)nn2C(C)(C)C)cc1 | n | n | n | n | n | n
Cc1cccc(N(Cc2ccccc2)C(=O)Cc2ccc(S(=O)(=O)N3CCOCC3)s2)c1 | n | n | n | n | 17 | n
CCOC(=O)N1CCN(CCC(=O)Nc2cccc(Br)c2)CC1 | n | n | n | n | 18! | n
Cc1nn(C)c(C)c1NC(=O)CSc1nc(-c2ccccc2Cl)nc2c1cnn2-c1ccccc1 | n | n | n | n | 16 | n
N#CC1(NC(=O)COC(=O)c2cccc(-n3cnnn3)c2)CCCCC1 | n | n | n | n | n | n
Cc1ccccc1OCC(=O)Nc1c2c(nn1C(C)(C)C)CS(=O)(=O)C2 | n | n | n | + | n | n
C=C1C[C@]23C[C@@]1(O)CC[C@H]2[C@@]12C=C[C@H](O)[C@@](C)(C(=O)O1)[C@H]2[C@@H]3C(=O)O | n | n | n | +! | n | n
COc1cc(C(=O)N[C@H](C(=O)OCC(=O)NC2CCCCCC2)C(C)C)cc(OC)c1OC | x | x | n | n | x | x
C[C@H](CO)N1C[C@H](C)[C@@H](CN(C)S(=O)(=O)c2ccc3ccccc3c2)OCc2cnnn2CCCC1=O | x | x | n | + | x | x
CCOc1ccc(NC(=O)COc2ccc(C(=O)NC(C)c3ccc(S(N)(=O)=O)cc3)cc2OC)cc1 (stereo not given) | n | n | n | n | n | n
COc1ccc(C2=NC(C)(C)Cc3cc(OC)c(OC)cc32)cc1OC | n | n | n | n | n | n
CCOc1cc(N2CCOCC2)c(OCC)cc1NC(=O)c1ccccc1N1CCCC1=O | x | x | n | n | x | x
N#C/C(=C/c1ccc(N2CCCCC2)o1)C(=O)Nc1ccc(Cl)cc1 | n | n | n | + | n | n
Cc1cc(NCC2CCCCC2)nc2ccccc12 | n | n | n | + | n | n
COc1ccccc1OCCNC(=O)c1ccc(S(=O)(=O)N(C)C)cc1 | n | n | n | n | n | n
CCCCN1C[C@H](Cc2ccccc2)[C@@H](CC(=O)Nc2ccc(OC)cc2)C1=O | x | x | n | n | x | x
CCN(CC)S(=O)(=O)c1cccc(NC(=O)CN2C(=O)NC3(CCC(C)CC3)C2=O)c1 (stereo not given) | x | x | n | n | x | x
COc1ccc(CCn2c(C3CCCCC3)nc3c(c(=O)c4ccccc4n3C)c2=O)cc1 | n | n | n | n | 16 | n
Cn1c(-c2ccccc2)cc(=NNS(C)(=O)=O)c2cc(S(=O)(=O)O)ccc21 | x | x | n | n | x | x
CCC(C)Sc1nc(O)cc(=O)[nH]1 (stereo not given) | n | n | n | n | n | n
Cc1ccc(C(=O)NCC(=O)N2CCN(c3cccc(Cl)c3)CC2)s1 | x | x | n | n | x | x
COc1ccc(CN(CCC(c2ccco2)C(C)C)C(C)=O)cc1OC (stereo not given) | n | n | n | n | n | n
SMILES | HCV core dimer | Fh CTSL1 inh | NadD inh | Myeloid diff MLP | PP1 counter | PP5 primary
Cc1oc(-c2ccccc2Cl)nc1CS(=O)(=O)CC(=O)NC1CCCC1 | n | n | n | n | n | n
CC(C)CCNC(=O)c1cc(-c2ccco2)nc2ccccc12 | n | n | n | n | n | n
C/C(O)=C\c1nc2ccccc2oc1=O | n | n | n | + | n | n
O=[N+]([O-])c1ccc(N2CCN(c3ccccc3Cl)CC2)cn1 | n | 20.7 | n | n | n | n
NNC(=O)c1ccc(COc2cccc3cccnc23)cc1 | n | n | n | + | n | n
COc1ccc(CNC(=O)N2CCN(c3cccc(Cl)c3)CC2)cc1OC | n | n | n | n | n | n
C=CCn1c(CSc2nnc(-c3ccccc3)n2C)n[nH]c1=S | n | 28 | n | n | n | n
O=C(/C=C\c1ccc(-c2ccccc2)o1)c1ccccc1 | n | 66 | n | n | n | n
